# HSF-1 act: increases HSF-1 driven luciferase reporter signal; activation, % at 9 µM; 300,000 tested, 1.7% active; NIH3T3-HGL HSF-1 luciferase reporter, MG132, 8 h; 100% = twice DMSO control signal; AID 504408;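 active = mean replicate activation of at least 50% with a set share of replicates each reaching 50%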;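 also: 0% = median of the neutral control wells and 100% = twice that signal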
# HSF1 inhib: HSF1 inhibition; NIH3T3-HGL HSE-luciferase, MG132-induced, luminescence 8 h; active compounds read low; activity change, negative = inhibition, % at 7.5 µM (by protocol); 300,000 tested, 0.77% active; AID 2098;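 active = more than half of replicate wells show activity change below -50%, luminescence cut by over half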;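 also: luciferase reports HSF-1 transcriptional activity via heat shock element; 0% = median of DMSO wells and -100% = zero luminescence signal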
# CHT allo act: allosterically activates the human high affinity choline transporter | 310,000 tested, 0.49% active | AID 488977 | CHT-expressing cells, membrane potential dye, choline EC20; active compounds read high; LV-AA mutant CHT in HEK293 cells | B-score at 10 µM | Q9GZV3;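 active = initial fluorescence not abnormally high and integrated response B-score, plate-corrected, over 3 SD above library mean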
# Target sequence (Q9GZV3 whole entry, looked up): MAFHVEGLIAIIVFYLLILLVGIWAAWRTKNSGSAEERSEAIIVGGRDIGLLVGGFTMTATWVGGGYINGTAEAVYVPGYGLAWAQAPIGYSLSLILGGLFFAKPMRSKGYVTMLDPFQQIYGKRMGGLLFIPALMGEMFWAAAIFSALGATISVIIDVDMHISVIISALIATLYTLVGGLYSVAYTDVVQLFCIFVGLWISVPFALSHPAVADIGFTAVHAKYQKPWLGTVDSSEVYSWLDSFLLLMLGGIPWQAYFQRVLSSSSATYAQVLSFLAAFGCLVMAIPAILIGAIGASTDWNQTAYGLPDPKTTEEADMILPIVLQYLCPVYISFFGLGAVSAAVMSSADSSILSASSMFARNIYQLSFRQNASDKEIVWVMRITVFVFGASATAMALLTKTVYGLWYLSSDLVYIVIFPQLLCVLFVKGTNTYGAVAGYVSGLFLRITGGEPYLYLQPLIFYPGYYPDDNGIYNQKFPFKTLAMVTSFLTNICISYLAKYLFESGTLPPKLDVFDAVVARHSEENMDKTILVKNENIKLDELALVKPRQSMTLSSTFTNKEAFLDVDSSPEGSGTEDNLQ
# CHT inh: inhibitors of human choline transporter CHT; B-score at 10 µM; CHT-expressing cells, membrane potential dye, choline response; active compounds read low; 310,000 tested, 0.86% active; AID 488975; Q9GZV3;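 active = B-score over 3 SD under the library average, and starting fluorescence ratio not unusually high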;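 also: choline stimulus applied at its EC90 after an EC20 pre-addition; B-score computed on integrated fluorescence ratio after choline addition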
# Lipid droplet: modulators of hepatic lipid droplet formation; inhibition, % at 6.5 µM; AID 1656; 240,000 tested, 0.4% active; AML12 mouse hepatocytes, oleate lipid droplets, BODIPY imaging;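 active = lipid droplet intensity inhibited by at least 50%, with more than 500 cells counted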
#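 Assay system: AML12 mouse liver cells | Compound: 6.5 µM single-point dosing | Schedule: Overnight exposure | Technique: Fluorescence imaging, 20x objective, two fields per well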
# PHOSPHO1 block: inhibitors of human PHOSPHO1 phosphatase | recombinant PHOSPHO1, absorbance phosphatase assay | 290,000 tested, 1.1% active | inhibition, % at 13.3 µM; in the data active = inhibition above about 60%
# * hit, by the source's call; i = inactive; nt = no result shown. Hits are enriched below; roughly 4.9% of the tested compounds scored in any of these assays.
SMILES,HSF-1 act,HSF1 inhib,CHT allo act,CHT inh,Lipid droplet,PHOSPHO1 block
CCOC(=O)CN(C(=O)CSc1nnc(-c2ccncc2)n1CCCN(C)C)c1ccccc1,6,-1,i,i,-3,14
CCN1CCN(c2ccc(NC(=O)c3ccc(Br)o3)cc2)CC1,56*,14,nt,nt,12,nt
O=C(NCCCN1CCC(Cc2ccccc2)CC1)C1CC(=O)N(C2CCCC2)C1 (configuration not stated),-71,-62*,i,i,0,18
Cc1ccc(NC(=O)c2ccccc2)cc1OC(=O)c1ccccc1,-4,-2,i,i,nt,16
O=C(Nc1cccc([N+](=O)[O-])c1)c1cnccn1,4,1,i,i,2,19
O=S(=O)(c1ccccc1)N1c2cc(Cl)ccc2Oc2nc3ccccc3nc21,nt,nt,i,i,-25,4
CCc1c(C)c(C#N)c2nc3ccccc3n2c1Cl,435*,378,nt,nt,2,4
Cc1ccccc1CSc1nsc(N)n1,61*,16,i,i,nt,9
CC(=O)Oc1ccc2occ(C(=O)c3ccccc3)c2c1,63*,28,i,i,nt,nt
CC12CC(O)C3c4ccc(O)cc4CCC3C1CCC2=O (configuration not stated),11,-6,i,i,-19,35
CC(C)c1ccc(NC(=O)CSc2nc3c(c(=O)[nH]2)CCC3)cc1,nt,nt,nt,nt,-37,-3
COc1ccc(N=C(C)C2=C(O)c3ccccc3C2=O)cc1,67*,36,i,i,12,27
COc1cc(/C=N\NC(=O)c2ccc(=O)[nH]n2)cc(OC)c1OC,-8,-16,i,i,nt,50
O=C(c1cc(COc2ccc3ncccc3c2)on1)N1CCC(O)CC1,6,0,i,i,-22,62*
COc1ccccc1-n1c(=O)c2c3c(sc2n2c(SC(C)C)nnc12)CCC3,4,12,i,i,10,28
O=C(Nc1ccc(-c2nc3ccccc3s2)cc1)C1=COCCO1,-63,-56*,i,i,-4,-5
CN(CC(=O)Nc1cccc(F)c1)CC(=O)Nc1cccc(S(N)(=O)=O)c1,-80,-72*,i,i,0,25
CCOc1ccccc1CNC(=O)CCCC(=O)n1nc(C)c2ccccc21,16,2,i,i,-24,2
CCOC(=O)c1ccc2c(c1)n(CCO)c(C)[n+]2CC,10,-2,i,i,nt,90*
C=C1CC2(OC1=O)c1ccccc1CCc1ccccc12,60*,60*,nt,nt,nt,nt
CC1(C)Cc2c(sc3c2c2ncnn2c2nnc(SCC(=O)NCc4ccco4)n32)CO1,5,-2,i,i,nt,21
COc1ccc(S(=O)(=O)C(C#N)c2nc3ccccc3nc2N2CCC(C)CC2)cc1 (configuration not stated),13,0,i,i,nt,100*
C=C(C)CSc1nnc(-c2ccccc2)n1N,-3,-3,i,i,0,-7
CCOC(=O)c1ccc(N2C(=O)CC(N3CCC(Nc4ccc(F)cc4)CC3)C2=O)cc1 (configuration not stated),58*,23,i,i,-2,16
Cc1nc(SCC(=O)NC(C)c2ccccc2)c2oc3ccccc3c2n1 (configuration not stated),1,14,i,i,0,28
Cc1ccc(-c2c(C(=O)NCc3ccccc3)oc(=O)c3ccccc23)cc1,26,3,i,i,-3,10
Oc1c(C2=NCCNC(C(F)(F)F)=C2)ccc2ccccc12,81*,61,nt,nt,-5,-13

# Screens (PubChem)
